Source: ChEMBL document CHEMBL1177703, “Design and synthesis of novel xyloketal derivatives and their vasorelaxing activities in rat thoracic aorta and angiogenic activities in zebrafish angiogenesis screen” (J Med Chem, 2010)
Where a name gives a salt, the structure may show the parent alone. Activity calls are given as the source filed them. The rule behind the calls is not given here.

Experiments:
Aorta [1] = experiment: Vasorelaxant activity in Sprague-Dawley rat endothelium denuded thoracic aortic rings assessed as inhibition of KCL-induced contraction; type: functional, tissue-based
How it was run: (§1)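 Rat thoracic aortic rings (2-3 mm) held in Krebs bicarbonate at 37 °C, pH 7.4, gassed with 95% O2/5% CO2. Endothelium accepted as intact with >80% relaxation to 1 μM ACh after 1 μM phenylephrine, and as denuded with no ACh response. Rings precontracted with KCl (30 mM intact, 25 mM denuded). Cumulative curves 0.5-200 μM, vehicle 2% DMSO, one curve per ring; EC50 derived.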

HUVEC [2] = experiment: Protection against oxidatively modified low density lipoprotein-induced cell injury in HUVEC assessed as cell viability at 20 uM pretreated for 30 mins before oxLDL challenge measured after 24 hrs by MTT assay; type: functional, cell-based; settings: Homo sapiens
How it was run: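 HUVECs pretreated 30 min with 20 μM compound, then given oxLDL (150 μg/mL) or vehicle for 24 h. MTT added and absorbance read at 570 nm after 4 h. Mean ± SD, n = 6.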

HUVEC [3] = experiment: Cytotoxicity against HUVEC assessed as cell viability > 200 uM after 24 hrs by MTT assay; type: cell-based; settings: human
Aorta [4] = experiment: Vasorelaxant activity in Sprague-Dawley rat endothelium intact thoracic aortic rings assessed as inhibition of KPSS-induced contraction; type: functional, tissue-based; how it was run: as §1
Danio rerio [5] = species on record: Danio rerio; experiment: Angiogenic activity in zebrafish embryo at 100 uM after 72 hrs by microscopical analysis
Danio rerio [6] = species on record: Danio rerio; experiment: Angiogenic activity in zebrafish embryo after 72 hrs by microscopical analysis
HUVEC [7] = experiment: Induction of nitric oxide production in HUVEC at 20 uM after 24 hrs by griess reaction in presence of L-NAME; type: functional, cell-based; settings: Homo sapiens
How it was run: (§2)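 HUVECs preincubated 24 h with 20 μM compound, alone or together with 100 μM L-NAME. Nitrite in 100 μL medium mixed 1:1 with Griess reagent for 15 min, absorbance read at 540 nm, quantified against a NaNO2 standard curve run with each experiment. Samples in triplicate; mean ± SD, n = 6.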

HUVEC [8] = experiment: Induction of nitric oxide production in HUVEC at 20 uM after 24 hrs by griess reaction; type: functional, cell-based; settings: Homo sapiens; how it was run: as §2

Row | Compound | EC50 (Aorta [1]) | EC50 (Aorta [4]) | Activity (HUVEC [2]) | Activity (HUVEC [3]) | Angiogenic activity (Danio rerio [5]) | Angiogenic activity (Danio rerio [6]) | Activity (HUVEC [7]) | Activity (HUVEC [8])
1 | C=C=CCOc1cc2c(c3c1C[C@@H]1[C@@H](C)CO[C@]1(C)O3)C[C@@H]1[C@@H](C)CO[C@]1(C)O2 [XYLOKETAL B ALLENIC ETHER] | 11 µM | 12 µM | Active | Non-toxic | Active | – | – | –
2 | C[C@H]1CO[C@]2(C)Oc3cc(OC/C=C/c4ccccc4)c4c(c3C[C@H]12)O[C@@]1(C)OC[C@H](C)[C@H]1C4 [XYLOKETAL B CINNAMYL ETHER] | > 200 µM | 64 µM | – | Non-toxic | – | – | – | –
3 | C[C@H]1CO[C@]2(C)Oc3ccc4c(c3C[C@H]12)O[C@@]1(C)OC[C@H](C)[C@H]1C4 [DEHYDROXY XYLOKETAL B] | 72 µM | 55 µM | – | Non-toxic | – | – | – | –
4 | CCCCCCOc1cc2c(c3c1C[C@@H]1[C@@H](C)CO[C@]1(C)O3)C[C@@H]1[C@@H](C)CO[C@]1(C)O2 [XYLOKETAL B HEXYL ETHER] | > 200 µM | > 200 µM | – | Non-toxic | – | – | – | –
5 | COC1(C)CCc2c(c3c(c4c2OC(C)(OC)CC4)OC(C)(OC)CC3)O1 (stereo not drawn) | 118 µM | 65 µM | – | Non-toxic | Active | – | – | –
6 | COc1cc(OC)c2c(c1)O[C@@]1(C)OC[C@H](C)[C@H]1C2 [XYLOKETAL H DIMETHYL ESTER] | 80 µM | 37 µM | – | Non-toxic | – | – | – | –
7 | C[C@H]1CO[C@]2(C)Oc3c(c(O)c(Cc4c(O)c5c(c6c4O[C@@]4(C)OC[C@H](C)[C@H]4C6)O[C@@]4(C)OC[C@H](C)[C@H]4C5)c4c3C[C@@H]3[C@@H](C)CO[C@]3(C)O4)C[C@H]12 | > 200 µM | 87 µM | – | Non-toxic | Active | – | – | –
8 | CC1COC2(C)Oc3cc(O)cc(O)c3CC12 (racemic) | 66 µM | 39 µM | Active | Non-toxic | Active | – | – | –
9 | C[C@H]1CO[C@]2(C)Oc3cccc(O)c3C[C@H]12 [DEHYDROXY XYLOKETAL H] | > 200 µM | 128 µM | – | Non-toxic | – | – | – | –

Continued, in another order:

Row | EC50 (Aorta [1]) | EC50 (Aorta [4]) | Compound | Activity (HUVEC [2]) | Activity (HUVEC [3]) | Angiogenic activity (Danio rerio [5]) | Angiogenic activity (Danio rerio [6]) | Activity (HUVEC [7]) | Activity (HUVEC [8])
10 | > 200 µM | > 200 µM | C[C@H]1CO[C@]2(C)Oc3c(c(O)c(C(=O)O)c4c3C[C@@H]3[C@@H](C)CO[C@]3(C)O4)C[C@H]12 [XYLOKETAL B ACID] | – | Non-toxic | – | – | – | –
11 | 41 µM | 19 µM | CC1COC2(C)Oc3cc(O)c4c(c3CC12)OC1(C)OCC(C)C1C4 (racemic) [(+/-)-XYLOKETAL B] | Active | Non-toxic | Active | Dose-dependent effect | – | –
12 | 31 µM | 12 µM | C[C@H]1CO[C@]2(C)Oc3c(c4c(c5c3C[C@@H]3[C@@H](C)CO[C@]3(C)O5)C[C@@H]3[C@@H](C)CO[C@]3(C)O4)C[C@H]12 | – | Non-toxic | Active | – | inactive | Active
13 | 10 µM | 3 µM | C[C@H]1CO[C@]2(C)Oc3c(c(O)c(C(N)=O)c4c3C[C@@H]3[C@@H](C)CO[C@]3(C)O4)C[C@H]12 [XYLOKETAL B FORMAMIDE] | – | Non-toxic | Active | – | – | –
14 | 33 µM | 17 µM | COc1cc2c(c3c1C[C@@H]1[C@@H](C)CO[C@]1(C)O3)C[C@@H]1[C@@H](C)CO[C@]1(C)O2 [XYLOKETAL B METHYL ETHER] | Active | Non-toxic | Active | – | inactive | Active
15 | 14 µM | 8 µM | COC(=O)c1c(O)c2c(c3c1O[C@@]1(C)OC[C@H](C)[C@H]1C3)O[C@@]1(C)OC[C@H](C)[C@H]1C2 [XYLOKETAL B METHYL FORMATE] | – | Non-toxic | Active | – | – | –
16 | 11 µM | 6 µM | CC1COC2(C)Oc3c(c4c(c5c3CC3C(C)COC3(C)O5)CC3C(C)COC3(C)O4)CC12 (racemic) | Active | Non-toxic | Active | – | – | –
17 | 52 µM | 40 µM | Cc1cc2c(c3c1C[C@@H]1[C@@H](C)CO[C@]1(C)O3)C[C@@H]1[C@@H](C)CO[C@]1(C)O2 [METHYL XYLOKETAL B] | Active | Non-toxic | Active | – | inactive | Active
18 | 22 µM | 23 µM | C#CCOc1cc2c(c3c1C[C@@H]1[C@@H](C)CO[C@]1(C)O3)C[C@@H]1[C@@H](C)CO[C@]1(C)O2 [XYLOKETAL B PROPARGYL ETHER] | Active | Non-toxic | Active | – | inactive | Active
19 | 77 µM | 43 µM | CCCOc1cc2c(c3c1C[C@@H]1[C@@H](C)CO[C@]1(C)O3)C[C@@H]1[C@@H](C)CO[C@]1(C)O2 [XYLOKETAL B PROPYL ETHER] | Active | Non-toxic | Active | – | – | –
20 | > 200 µM | 111 µM | CCCCOc1cc2c(c3c1C[C@@H]1[C@@H](C)CO[C@]1(C)O3)C[C@@H]1[C@@H](C)CO[C@]1(C)O2 [XYLOKETAL B BUTYL ETHER] | – | Non-toxic | – | – | – | –
21 | 15 µM | 9 µM | CNC(=O)c1c(O)c2c(c3c1O[C@@]1(C)OC[C@H](C)[C@H]1C3)O[C@@]1(C)OC[C@H](C)[C@H]1C2 | – | Non-toxic | Active | – | – | –
22 | 13 µM | 5 µM | COC(=O)C(C)NC(=O)c1c(O)c2c(c3c1O[C@@]1(C)OC[C@H](C)[C@H]1C3)O[C@@]1(C)OC[C@H](C)[C@H]1C2 (stereo partly drawn) | – | Non-toxic | Active | – | – | –
